MC4R antag cAMP: antagonists of human melanocortin 4 receptor (MC4R); P32245; AID 540295; MC4R-expressing cells, MTII-stimulated cAMP, LANCE TR-FRET; 360,000 compounds, 0.48% hits; inhibition, % at 6.5 µM;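 active = inhibition above its plate's cutoff, the mean of tested wells on that plate plus 3 SD, cut at about 29% in these data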;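 also: 0% = Melanotan II alone and 100% = Melanotan II plus saturating MCL0020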
Target sequence (P32245 whole entry, looked up): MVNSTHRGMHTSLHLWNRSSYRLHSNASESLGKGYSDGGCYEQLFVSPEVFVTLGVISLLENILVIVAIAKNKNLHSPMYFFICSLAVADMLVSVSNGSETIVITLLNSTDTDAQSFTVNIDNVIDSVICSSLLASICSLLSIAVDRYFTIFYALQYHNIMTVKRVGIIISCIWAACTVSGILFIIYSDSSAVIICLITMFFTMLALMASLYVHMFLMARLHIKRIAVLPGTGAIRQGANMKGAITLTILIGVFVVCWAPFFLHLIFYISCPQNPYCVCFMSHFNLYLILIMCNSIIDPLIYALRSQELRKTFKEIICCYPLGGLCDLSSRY
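Material: human MC4R-expressing U2OS cells. Probe or stimulus: Melanotan II challenge. Dosing: 6.5 µM single dose. Times: 30-min compound, 1-h challenge, 1-h detection, room temperature. Technique: TR-FRET with Eu-cAMP and labeled anti-cAMP, 671 nm. Replication: singlicate.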
MC4R barr agon: human MC4R agonism via beta-arrestin; P32245; U2OS MC4R beta-arrestin complementation, luminescence; percent of melanotan II response, DMSO zero; activation, % at 8.9 µM; 360,000 compounds, 0.98% hits; AID 540308;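 active = activation above a per-plate cutoff, the mean activation of sample wells on that plate plus 3 SD, cut at about 8% in these data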
SMARCA2 act: activators of SMARCA2 function | MG213 cells, MMTV-luciferase reporter, dexamethasone, overnight | activation, % at 9.1 µM | 370,000 compounds, 1% hits; in the data active = activation above about 7.8%;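 also: 0% = vehicle wells and 100% = reference activator wells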
CFTR F508del cor: correctors of CFTR F508del function in bronchial epithelial cells; CFBE cells, YFP halide quenching; stimulated with forskolin plus potentiator P3; % fluorescence drop versus neutral controls; activity (quench increase), % at 7.58 µM; 350,000 compounds, 0.36% hits; AID 720511;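 active = mean added fluorescence quench of at least 8% versus neutral control, with both replicates also reaching 8%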;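 also: cells transiently co-express mutant CFTR-F508del with the halide-sensitive YFP; corrector assay measuring rescue of mutant channel to the surface after 24 h compound exposure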
An asterisk follows results filed as active; · = no result shown; ! = not confirmed by another sample. Hits are enriched below; roughly 2.1% of the tested compounds scored in any of these assays.

SMILES	MC4R antag cAMP	MC4R barr agon	SMARCA2 act	CFTR F508del cor
O=C(CN1CCCC1)N/N=C/c1c(O)ccc2ccccc12	-9	-1	-1	10.0*
CC(=O)N1N=C(c2cccc(NS(C)(=O)=O)c2)CC1c1cccs1 (configuration not stated)	-1	-2	7.9*	-3
Cc1ccc(S(=O)(=O)N(C)C[C@H]2Oc3ccc(NC(=O)Nc4ccc5c(c4)OCO5)cc3CC(=O)N([C@H](C)CO)C[C@H]2C)cc1	·	·	·	-2
CCOC(=O)C1=C(O)/C(=C/c2cc(OC)c(OC)c(OC)c2)SC1=Nc1ccc(OC)cc1	-7	8.3*	1	·
C[C@@H]1CCCCO[C@H](CN(C)C(=O)Nc2ccc3c(c2)OCO3)[C@@H](C)CN([C@H](C)CO)C(=O)c2cc(NC(=O)NC3CCCCC3)ccc2O1	·	·	·	2
CN(CC(=O)Nc1ccccc1C(=O)NC1CC1)Cc1ccc(Cl)cc1	1	-1	7.9*	-1
O=C(C[C@H]1C=C[C@@H](NC(=O)c2cccc(F)c2)[C@H](CO)O1)NCCN1CCCC1	·	·	·	2
CNC[C@@H]1OCCCC[C@@H](C)Oc2ccc(NC(=O)Cc3ccccc3)cc2C(=O)N([C@H](C)CO)C[C@H]1C	·	·	·	0
COc1ccc(-c2ccnc(-c3ccc(O)cc3)n2)cc1	-35	-1	0	11*
O=C(c1ccc(Br)cc1)c1cc([N+](=O)[O-])ccc1N1CCOCC1	-18	-3	1	12*
Cc1ccc(C(=O)Oc2coc(CSc3nnc(NC(=O)c4cccs4)s3)cc2=O)cc1	8	9.2*	0	·
COc1ccc(CC(=O)Nc2nccs2)cc1S(=O)(=O)N1CCOCC1	15	1	-2	17*
CN1C(=O)c2cc(NC(=O)Cc3ccccc3)ccc2OC[C@H]2O[C@@H](CC(=O)NCc3ccc(Cl)cc3)CC[C@@H]21	·	·	·	2
CC(=O)Nc1ccc2cc3ccc(NC(C)=O)cc3nc2c1	-33	0	3	10.0*
Nc1ncn([C@H]2C[C@H](O)[C@@H](CO)O2)c(=O)n1	6	0	-1	1
COc1cc(C(=O)Nc2nc3ccc(S(C)(=O)=O)cc3s2)cc(OC)c1C	7	19*	-3	0
Fc1ccc(/C=C/c2nnc(-c3cccs3)o2)cc1	9	-1	7	2
O=C(CSc1nnc(Cc2ccsc2)o1)c1ccccc1	5	0	7.8*	1
CCC1CCc2c(sc3nc(SCC(=O)NCc4ccco4)n(-c4ccccc4)c(=O)c23)C1 (configuration not stated)	9	8.7*	1	·
O=C(NC(=S)Nc1ccc(F)cc1)c1ccc2c(c1)OCCO2	-9	2	4	2
C[C@@H]1CN([C@H](C)CO)C(=O)c2ccccc2-c2ccccc2CO[C@@H]1CN(C)C	·	·	·	1
CC(=O)N1Cc2cc(C(=O)NCC(F)(F)F)nc(-c3cccc(-c4cccnc4)c3)c2[C@@H]1CCO	·	·	-3	8.9*!
Nc1nccc(/C=C/c2c(F)cccc2Cl)n1	11	3	3	0
Cc1ccc(S(=O)(=O)Nc2cccc3c2O[C@@H](CN(C)C(=O)Nc2ccc(F)cc2)[C@@H](C)CN([C@H](C)CO)C3=O)cc1	·	·	·	1
Cn1cc(C(=O)OCC2CCN(CCNS(C)(=O)=O)CC2)c2ccccc21	8	0	-2	16*
SMILES	MC4R antag cAMP	MC4R barr agon	SMARCA2 act	CFTR F508del cor
C[C@@H]1CCCCO[C@H](CN(C)C(=O)Nc2ccccc2)[C@@H](C)CN([C@@H](C)CO)C(=O)c2cc(NS(=O)(=O)c3ccccc3)ccc2O1	·	·	·	1
O=c1c2ccccc2nnn1CSc1nc2ccccc2[nH]1	3	0	14*	·
COc1ccc(N2CCN(C(CNC(=O)C(C)(C)C)c3cccnc3)CC2)cc1 (configuration not stated)	1	3	7.8*	-7
COc1ccc(-c2cc(C(=O)N3CCCC3)no2)cc1OC	6	0	5	0
O=C(CC1CC1)Nc1ccc2c(c1)[C@@H]1C[C@@H](CC(=O)NC3CCCC3)O[C@H](CO)[C@@H]1O2	·	·	·	-4
COc1ccc(S(=O)(=O)Nc2ccc3c(c2)CC(=O)N([C@H](C)CO)C[C@@H](C)[C@@H](CN(C)S(=O)(=O)c2ccc(C)cc2)O3)cc1	·	·	·	2
COc1ccccc1C(CCNCc1ccccc1)c1ccc(OC(C)C)cc1 (configuration not stated)	11	9.0*	-3	0
C/C(=N\Nc1nncc2ccccc12)c1ccc(O)cc1	10	-1	-2	-2
C[C@H]1CCCCO[C@@H](CN(C)C(=O)Nc2ccc(C(F)(F)F)cc2)[C@@H](C)CN([C@@H](C)CO)C(=O)c2cc(NC(=O)Nc3ccc(F)cc3)ccc2O1	·	·	·	8.3*
CN1C(=O)c2cc(NC(=O)c3ccc(Cl)cc3)ccc2OC[C@@H]2O[C@H](CC(=O)NCc3cccc(F)c3)CC[C@H]21	·	·	·	12*
COC(=O)[C@H](CCSC)NC(=O)Cn1cc(C)c(=O)[nH]c1=O	2	1	-3	8.7*
O=C(N[C@@H]1CC[C@H](CCn2cc(Cc3ccccc3)nn2)O[C@@H]1CO)c1cnccn1	·	·	·	-2
COc1ccc(OC)c(Nc2nc(C3CC3)nc3c2nnn3Cc2ccccc2)c1	3	-2	0	·
COc1cccc(-c2nnc(SCC(=O)NC3CCS(=O)(=O)C3)n2C)c1 (configuration not stated)	6	-2	-2	21*
CN(C)Cc1csc(NC(=O)Nc2ccccc2Oc2ccccc2)n1	-4	-3	7.9*	-2
CCCCC(=NCCc1c(C)[nH]c2ccccc12)C1=C(O)CC(c2ccccc2)CC1=O (configuration not stated)	-17	-3	0	8.6*
C[C@H](CO)N1C[C@H](C)[C@@H](CN(C)C(=O)Nc2ccc(C(F)(F)F)cc2)OCCCC[C@H](C)Oc2ccc(NC(=O)Nc3ccc(F)cc3)cc2C1=O	·	·	·	9.3*
COc1ccc(N(C)S(=O)(=O)c2cccc(C(=O)NCC3CCCCC3)c2)cc1	9	-2	-4	8.7*
OC[C@H]1[C@H](c2ccc(C#CC3(O)CCCC3)cc2)[C@H]2CN(Cc3ccccc3F)CCCCN21	·	·	·	8.9*
NS(=O)(=O)c1ccc(NNC(=O)c2ccc(Br)o2)c([N+](=O)[O-])c1	-21	-3	-3	8.0*
COc1ccc(CNCCC(c2ccccc2)c2ccc3c(c2)OCO3)cc1 (configuration not stated)	0	9.1*	-2	5
NS(=O)(=O)c1ccc2nc(NC(=O)c3ccc4c(c3)OCCO4)sc2c1	6	-1	-2	8.9*
CCOc1ccc(-c2nnn(CC(=O)NCc3ccco3)n2)cc1OCC	-1	-1	0	·
COc1ccc(NC(=O)C[C@H]2CC[C@H]3[C@@H](COc4ccc(NC(=O)C5CC5)cc4C(=O)N3C)O2)cc1	·	·	·	-1
CCCN1C[C@H](C)[C@@H](OC)CN(C)C(=O)c2ccc(NC(=O)c3cnccn3)cc2OC[C@@H]1C	·	·	·	-1

Screening results from PubChem BioAssay.
